Assay results published in ChEMBL document CHEMBL4251671, “Microporenic Acids A-G, Biofilm Inhibitors, and Antimicrobial Agents from the Basidiomycete Microporus Species” (J Nat Prod, 2018).
Values after ≈ are worked out from the molar mass of the structure shown. Active and inactive are the calls of the source. The rule behind the calls is not given here.

Each compound was assayed on Bacillus subtilis (assay: Antimicrobial activity against Bacillus subtilis DSM 10 by serial dilution method). Settings: not given.
Assay type: functional
How it was run: (§1)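 MIC by serial dilution in microtiter plates, in triplicate. YMG medium for yeasts and filamentous fungi, EBS for bacteria. Starting concentration 300 μg/mL.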

Row | SMILES | MIC
1 | CC(C)=CCC[C@@](C)(O)[C@@H](O)CC/C(C)=C/CC/C(C)=C/CO[C@@H](C(=O)O)[C@H](CC(=O)O)C(=O)O | inactive
2 | C[C@@H]1CO[C@H]2[C@@H]1CC[C@H](C)[C@]21C=C(CO)CC1 | 300 µg/mL (≈ 1270 µM)
3 | C/C(=C\CC/C(C)=C/CO[C@@H](C(=O)O)[C@H](CC(=O)O)C(=O)O)CC/C=C(\C)CC[C@H](O)C(C)(C)O | inactive
4 | C/C(=C\CC/C(C)=C/CO[C@@H](C(=O)O)[C@H](CC(=O)O)C(=O)O)CC/C=C(\C)CC/C=C(\C)C(=O)O | inactive
5 | CC(C)=CCC/C(C)=C/CC/C(C)=C/CO[C@@H](C(=O)O)[C@H](CC(=O)O)C(=O)O | 18.8 µg/mL (≈ 47.4 µM)

What follows are compounds tested on Micrococcus luteus (assay: Antimicrobial activity against Micrococcus luteus DSM 1790 by serial dilution method). Settings: not given.
Assay type: functional
How it was run: as §1

Row | SMILES | MIC
6 | C[C@@H]1CO[C@H]2[C@@H]1CC[C@H](C)[C@]21C=C(CO)CC1 | 75 µg/mL (≈ 317 µM)
7 | C/C(=C\CC/C(C)=C/CO[C@@H](C(=O)O)[C@H](CC(=O)O)C(=O)O)CC/C=C(\C)CC[C@H](O)C(C)(C)O | 300 µg/mL (≈ 602 µM)
8 | C/C(=C\CC/C(C)=C/CO[C@@H](C(=O)O)[C@H](CC(=O)O)C(=O)O)CC/C=C(\C)CC/C=C(\C)C(=O)O | 75 µg/mL (≈ 152 µM)
9 | CC(C)=CCC/C(C)=C/CC/C(C)=C/CO[C@@H](C(=O)O)[C@H](CC(=O)O)C(=O)O | 9.4 µg/mL (≈ 23.7 µM)
10 | CN(C)[C@@H]1C(=O)C(C(N)=O)=C(O)[C@@]2(O)C(=O)C3=C(O)c4c(O)cccc4[C@@](C)(O)[C@H]3[C@H](O)[C@@H]12 | 8.3 µg/mL (≈ 18 µM)

What follows are compounds tested on KB 3-1 (assay: Cytotoxicity against human KB 3.1 cells assessed as inhibition of cell growth at 37 ug/ml after 5 days by MTT assay). Settings: kb 3-1, 120 h.
Assay type: cell-based

Row | SMILES | Activity
11 | CC(C)=CCC[C@@](C)(O)[C@@H](O)CC/C(C)=C/CC/C(C)=C/CO[C@@H](C(=O)O)[C@H](CC(=O)O)C(=O)O | Non-Toxic
12 | C[C@@H]1CO[C@H]2[C@@H]1CC[C@H](C)[C@]21C=C(CO)CC1 | Non-Toxic
13 | C/C(=C\CC/C(C)=C/CO[C@@H](C(=O)O)[C@H](CC(=O)O)C(=O)O)CC/C=C(\C)CC[C@H](O)C(C)(C)O | Non-Toxic
14 | C/C(=C\CC/C(C)=C/CO[C@@H](C(=O)O)[C@H](CC(=O)O)C(=O)O)CC/C=C(\C)CC/C=C(\C)C(=O)O | Non-Toxic
15 | CC(C)=CCC/C(C)=C/CC/C(C)=C/CO[C@@H](C(=O)O)[C@H](CC(=O)O)C(=O)O | Non-Toxic

Each compound was assayed on Staphylococcus aureus (assay: Antimicrobial activity against Staphylococcus aureus DSM 1104 by serial dilution method). Settings: not given.
Assay type: functional

Row | SMILES | MIC
16 | CN(C)[C@@H]1C(=O)C(C(N)=O)=C(O)[C@@]2(O)C(=O)C3=C(O)c4c(O)cccc4[C@@](C)(O)[C@H]3[C@H](O)[C@@H]12 | 1 µg/mL (≈ 2.17 µM)

These compounds were tested on Staphylococcus aureus (assay: Antimicrobial activity against Staphylococcus aureus DSM 346 by serial dilution method). Settings: not given.
Assay type: functional
How it was run: as §1

Row | SMILES | MIC
17 | CC(C)=CCC[C@@](C)(O)[C@@H](O)CC/C(C)=C/CC/C(C)=C/CO[C@@H](C(=O)O)[C@H](CC(=O)O)C(=O)O | inactive
18 | C[C@@H]1CO[C@H]2[C@@H]1CC[C@H](C)[C@]21C=C(CO)CC1 | inactive
19 | C/C(=C\CC/C(C)=C/CO[C@@H](C(=O)O)[C@H](CC(=O)O)C(=O)O)CC/C=C(\C)CC[C@H](O)C(C)(C)O | inactive
20 | C/C(=C\CC/C(C)=C/CO[C@@H](C(=O)O)[C@H](CC(=O)O)C(=O)O)CC/C=C(\C)CC/C=C(\C)C(=O)O | inactive
21 | CC(C)=CCC/C(C)=C/CC/C(C)=C/CO[C@@H](C(=O)O)[C@H](CC(=O)O)C(=O)O | 150 µg/mL (≈ 378 µM)
22 | CN(C)[C@@H]1C(=O)C(C(N)=O)=C(O)[C@@]2(O)C(=O)C3=C(O)c4c(O)cccc4[C@@](C)(O)[C@H]3[C@H](O)[C@@H]12 | 1 µg/mL (≈ 2.17 µM)

What follows are compounds tested on L929 (assay: Cytotoxicity against mouse L929 cells assessed as inhibition of cell growth at 37 ug/ml after 5 days by MTT assay). Settings: l929, 120 h.
Assay type: cell-based

Row | SMILES | Activity
23 | CC(C)=CCC[C@@](C)(O)[C@@H](O)CC/C(C)=C/CC/C(C)=C/CO[C@@H](C(=O)O)[C@H](CC(=O)O)C(=O)O | Non-Toxic
24 | C[C@@H]1CO[C@H]2[C@@H]1CC[C@H](C)[C@]21C=C(CO)CC1 | Non-Toxic
25 | C/C(=C\CC/C(C)=C/CO[C@@H](C(=O)O)[C@H](CC(=O)O)C(=O)O)CC/C=C(\C)CC[C@H](O)C(C)(C)O | Non-Toxic
26 | C/C(=C\CC/C(C)=C/CO[C@@H](C(=O)O)[C@H](CC(=O)O)C(=O)O)CC/C=C(\C)CC/C=C(\C)C(=O)O | Non-Toxic
27 | CC(C)=CCC/C(C)=C/CC/C(C)=C/CO[C@@H](C(=O)O)[C@H](CC(=O)O)C(=O)O | Non-Toxic

The compounds below were run on Mucor plumbeus (assay: Antimicrobial activity against Mucor plumbeus MUCL 49355 by serial dilution method). Settings: not given.
Assay type: functional
How it was run: as §1

Row | SMILES | MIC
28 | CC(C)=CCC[C@@](C)(O)[C@@H](O)CC/C(C)=C/CC/C(C)=C/CO[C@@H](C(=O)O)[C@H](CC(=O)O)C(=O)O | inactive
29 | C[C@@H]1CO[C@H]2[C@@H]1CC[C@H](C)[C@]21C=C(CO)CC1 | 75 µg/mL (≈ 317 µM)
30 | C/C(=C\CC/C(C)=C/CO[C@@H](C(=O)O)[C@H](CC(=O)O)C(=O)O)CC/C=C(\C)CC[C@H](O)C(C)(C)O | 300 µg/mL (≈ 602 µM)
31 | C/C(=C\CC/C(C)=C/CO[C@@H](C(=O)O)[C@H](CC(=O)O)C(=O)O)CC/C=C(\C)CC/C=C(\C)C(=O)O | inactive
32 | CC(C)=CCC/C(C)=C/CC/C(C)=C/CO[C@@H](C(=O)O)[C@H](CC(=O)O)C(=O)O | 75 µg/mL (≈ 189 µM)

These compounds were tested on L929 (assay: Cytotoxicity against mouse L929 cells assessed as inhibition of cell growth after 5 days by MTT assay). Settings: L929, 120 h.
Assay type: cell-based
How it was run: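 IC50 determined by the previously described in vitro cytotoxicity method against mouse fibroblast L929 and HeLa-derived KB-3.1 cells. Compounds were tested from a starting concentration of 37 μg/mL.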

Row | SMILES | IC50
33 | C/C(=C\c1csc(C)n1)[C@@H]1C[C@@H]2O[C@]2(C)CCC[C@H](C)[C@H](O)[C@@H](C)C(=O)C(C)(C)[C@@H](O)CC(=O)O1 [PATUPILONE] | 1.4 nM

These compounds were tested on Escherichia coli. Settings: DSM 498.

Row | SMILES | MIC
34 | CC(C)=CCC[C@@](C)(O)[C@@H](O)CC/C(C)=C/CC/C(C)=C/CO[C@@H](C(=O)O)[C@H](CC(=O)O)C(=O)O | inactive
35 | C[C@@H]1CO[C@H]2[C@@H]1CC[C@H](C)[C@]21C=C(CO)CC1 | inactive
36 | C/C(=C\CC/C(C)=C/CO[C@@H](C(=O)O)[C@H](CC(=O)O)C(=O)O)CC/C=C(\C)CC[C@H](O)C(C)(C)O | inactive
37 | C/C(=C\CC/C(C)=C/CO[C@@H](C(=O)O)[C@H](CC(=O)O)C(=O)O)CC/C=C(\C)CC/C=C(\C)C(=O)O | inactive
38 | CC(C)=CCC/C(C)=C/CC/C(C)=C/CO[C@@H](C(=O)O)[C@H](CC(=O)O)C(=O)O | inactive

The compounds below were run on Wickerhamomyces anomalus (assay: Antimicrobial activity against Pichia anomala DSM 6766 by serial dilution method). Settings: not given.
Assay type: functional
How it was run: as §1

Row | SMILES | MIC
39 | CC(C)=CCC[C@@](C)(O)[C@@H](O)CC/C(C)=C/CC/C(C)=C/CO[C@@H](C(=O)O)[C@H](CC(=O)O)C(=O)O | inactive
40 | C[C@@H]1CO[C@H]2[C@@H]1CC[C@H](C)[C@]21C=C(CO)CC1 | inactive
41 | C/C(=C\CC/C(C)=C/CO[C@@H](C(=O)O)[C@H](CC(=O)O)C(=O)O)CC/C=C(\C)CC[C@H](O)C(C)(C)O | inactive
42 | C/C(=C\CC/C(C)=C/CO[C@@H](C(=O)O)[C@H](CC(=O)O)C(=O)O)CC/C=C(\C)CC/C=C(\C)C(=O)O | inactive
43 | CC(C)=CCC/C(C)=C/CC/C(C)=C/CO[C@@H](C(=O)O)[C@H](CC(=O)O)C(=O)O | inactive

Each compound was assayed on Yamadazyma tenuis (assay: Antimicrobial activity against Candida tenuis MUCL 29982 by serial dilution method). Settings: not given.
Assay type: functional
How it was run: as §1

Row | SMILES | MIC
44 | CC(C)=CCC[C@@](C)(O)[C@@H](O)CC/C(C)=C/CC/C(C)=C/CO[C@@H](C(=O)O)[C@H](CC(=O)O)C(=O)O | inactive
45 | C[C@@H]1CO[C@H]2[C@@H]1CC[C@H](C)[C@]21C=C(CO)CC1 | inactive
46 | C/C(=C\CC/C(C)=C/CO[C@@H](C(=O)O)[C@H](CC(=O)O)C(=O)O)CC/C=C(\C)CC[C@H](O)C(C)(C)O | inactive
47 | C/C(=C\CC/C(C)=C/CO[C@@H](C(=O)O)[C@H](CC(=O)O)C(=O)O)CC/C=C(\C)CC/C=C(\C)C(=O)O | inactive
48 | CC(C)=CCC/C(C)=C/CC/C(C)=C/CO[C@@H](C(=O)O)[C@H](CC(=O)O)C(=O)O | 37.5 µg/mL (≈ 94.6 µM)
